In ChEMBL document CHEMBL1142659, “The role of intracellularly released formaldehyde and butyric acid in the anticancer activity of acyloxyalkyl esters” (J Med Chem, 2005):

Columns and labels:
Assay type in all cases: functional, cell-based
[1] = Concentration required for 50% inhibition of human MES-DX5 cell proliferation
Outline: (§1)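 Solid-tumour lines (HT-29, PC-3, MES-SA, and its mdr-1/P-glycoprotein-high MES-SA/Dx5 subclone) were seeded at (2.5-5) × 10^3 cells per well. They were exposed to escalating prodrug concentrations for 4 days, then harvested. Proliferation was measured by Hoechst DNA staining, and IC50 values are given in µM.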

[2] = test system: MES-SA; assay: Concentration required for 50% inhibition of human MES-SA cell proliferation; outline: as §1
[3] = test system: PC-3; assay: Concentration required for 50% inhibition of human PC-3 cell proliferation; outline: as §1
[4] = test system: HL-60; assay: Concentration required for 50% inhibition of human HL-60 cell proliferation
Outline: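 HL-60 leukemia cells, including the multidrug-resistant HL-60/MX2 subline with altered topoisomerase II activity, were seeded at (2.5-5) × 10^3 cells per well. They were exposed to escalating prodrug concentrations for 4 days. Proliferation was read by Alamar blue, and IC50 values are given in µM.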

[5] = test system: HT-29; assay: Concentration required for 50% inhibition of human HT-29 cell proliferation; outline: as §1

IC50 [3]: 56 µM | IC50 [4]: 36 µM | IC50 [5]: 52 µM
Compound: CCCC(=O)OCOC(=O)C(C)(C)C [AN-9]
IC50 [1]: 46 µM | IC50 [2]: 40 µM
